The values below come from publication PMC6159316 (Journal of Insect Science, 2018).

In one assay the target is T1, CSP1 (Chilo suppressalis, UniProt V9PY22).
T1 sequence (V9PY22 18-122): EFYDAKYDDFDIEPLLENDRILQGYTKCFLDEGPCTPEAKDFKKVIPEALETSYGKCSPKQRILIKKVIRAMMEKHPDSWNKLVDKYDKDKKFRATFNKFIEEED
Type of assay: binding. To be noted: for IC50: read-out: CSP1 IC50, displacement of 1-NPN, ligand 2–30 µM; for activity at 30 µM: pH 7.4, read-out: CSP1 Intensity %; for Ki: read-out: CSP1 Ki, competitive binding with 1-NPN. The essentials:
(§1)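 Mature CSP cDNA in pET-30a(+), expressed in E. coli, purified, His-tag cleaved with enterokinase. […] Competition: 2 µM protein plus 2 µM 1-NPN in 50 mM Tris–HCl, titrated with 1 mM odorant stock to 2–30 µM final. Excitation 337 nm, emission 400–460 nm, three replicates.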

The target in a further assay is CSP2. Type of assay: binding, Chilo suppressalis. To be noted: for IC50: read-out: CSP2 IC50, displacement of 1-NPN, ligand 2–30 µM; for Ki: read-out: CSP2 Ki, competitive binding with 1-NPN.
The target of another assay is T2, CSP3 (Chilo suppressalis, UniProt V9PY40).
T2 sequence (V9PY40 19-126): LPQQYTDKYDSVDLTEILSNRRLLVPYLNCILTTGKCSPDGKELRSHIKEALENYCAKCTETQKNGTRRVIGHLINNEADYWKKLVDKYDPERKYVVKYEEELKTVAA
Type of assay: binding. To be noted: for IC50: read-out: CSP3 IC50, displacement of 1-NPN, ligand 2–30 µM; for activity at 30 µM: pH 7.4, read-out: CSP3 Intensity %; for Ki: read-out: CSP3 Ki, competitive binding with 1-NPN. The essentials: as §1

In a further assay the test system is adult C. suppressalis. To be noted: ref Wei et al. 2013, Khuhro et al. 2017a; cited from earlier work.

Like-named read-outs stand apart in the source and are kept apart here. Where only a bound is given, the exact number is not on record here.

Turning to `CC/C=C\CCO` [Z3-Hexenol], the IC50 at CSP1 was over 30 µM; at CSP2, 20.7 µM; at CSP3, over 30 µM. Besides, the Ki on CSP2 turned out to be 17.7 µM.
Consider `O=Cc1ccccc1` [Benzaldehyde], for which the activity at 30 µM on CSP1 is 34.2 ± 2.35%. Also, at CSP2, the IC50 turned out to be 28.5 µM and the Ki is 24.5 µM. Moreover, the activity at 30 µM on CSP3 stood at 44.2 ± 3.53%.
For `CCCCCC/C=C\CCCCCCCC=O` [Z9-Hexadecenal], the IC50 at CSP1 stood at 17.4 µM; at CSP2, 11.1 µM; at CSP3 it was 9.9 µM. The figures for the Ki on CSP1, on CSP2 and on CSP3 were 13.5 µM, 9.55 µM and 8.86 µM, respectively.
As to `CCCCCCCCCCCC=O` [Laurinaldehyde], the IC50 is 11.8 µM at CSP1, 19.3 µM at CSP2 and over 30 µM on CSP3. Further, the Ki was 9.16 µM on CSP1, at most 10 µM at CSP1 (listed as laurinaldehyde) and 16.6 µM on CSP2.
As to `CCC/C=C/COC(C)=O` [E2-Hexenyl acetate], the IC50 on CSP1, at CSP2 and on CSP3 was over 30 µM throughout.
As to `CCCCCCCC/C=C\CCCCCCCC(=O)O` [Oleic acid], the activity at 30 µM came out at 58.9 ± 2.59% at CSP1 and 84.7 ± 2.37% at CSP3. Further, the IC50 at CSP2 is over 30 µM.
In the case of `CCC/C=C\C=O` [Z2-Hexenal], the IC50 on CSP1 was 15.8 µM; on CSP3, over 30 µM. Besides, the Ki on CSP1 came to 12.2 µM; on CSP2 it was 28.6 µM.
As for `CC/C=C\CCOC(C)=O` [Z3-Hexenyl acetate], the IC50 at CSP1, at CSP2 and at CSP3 was over 30 µM each time.
Take `CCCC/C=C\CCCCCCCCCCCC=O` [Z13-Octadecenal]: the IC50 at CSP1 was over 30 µM; on CSP2, 20 µM; at CSP3, 25.1 µM. Besides, the Ki amounted to 17.2 µM on CSP2 and 22.5 µM on CSP3.
As for `C=CC(C)=CCC=C(C)C` [Ocimene], the IC50 at CSP1, on CSP2 and on CSP3 was over 30 µM in each case.
In the case of `CC/C=C\CCO` [E3-Hexenol], the IC50 on CSP1, at CSP2 and at CSP3 was over 30 µM throughout.
For `CCCCCCCCCCCCCCCC(=O)O` [Palmitic acid], the activity at 30 µM at CSP1 is 78.2 ± 0.93%; on CSP3, over 100%. Moreover, the IC50 on CSP2 was over 30 µM.
Regarding `CCC/C=C/C=O` [E2-Hexenal], the half-maximal inhibitory concentration (IC50) on CSP1, at CSP2 and at CSP3 was over 30 µM in each case.
For `CCC/C=C/CO` [E2-hexenol], the IC50 on CSP1, on CSP2 and on CSP3 was over 30 µM each time.
Turning to `CCCCCCCCCCCCCC(C)=O` [2-Pentadecanone], at CSP1, the activity at 30 µM came out at 27.9 ± 2.11%. Further, at CSP2, the IC50 came to 23.6 µM and the Ki worked out at 20.3 µM. For the same compound, the activity at 30 µM on CSP3 is 67.6 ± 0.91%.
As for `CCCCCCCCCCCC(=O)O` [Lauric acid], the half-maximal inhibitory concentration (IC50) at CSP1, on CSP2 and at CSP3 was over 30 µM each time.
Take `CCCCCC(C)=O` [2-Heptanone]: the figures for the activity at 30 µM at CSP1 and at CSP3 were 49.3 ± 1.89% and 82 ± 3.87%, respectively. On CSP2, the IC50 was over 30 µM.
On to `CCCC/C=C\CCCCCCCCCC=O` [Z11-Hexadecenal], for which the figures for the IC50 on CSP1, at CSP2 and at CSP3 were 20.9 µM, 10.3 µM and 6.96 µM, respectively. Moreover, the Ki on CSP1 is 16.2 µM; on CSP2, 8.89 µM; at CSP3 it was 6.23 µM.
Take `CCCCC/C=C\C/C=C\CCCCCCCC(=O)O` [Linoleic acid]: the activity at 30 µM on CSP1 was 55.6 ± 3.45%. In addition, on CSP2, the IC50 worked out at 20.6 µM and the Ki worked out at 17.7 µM. Further, the activity at 30 µM on CSP3 amounted to 89.17 ± 0.88%.
Consider Farnesene, for which the “electroantennographic (EAG) response” value with adult C. suppressalis is given as “significant EAG response”. Moreover, at CSP1 (criteria for plant volatiles), the “binding affinity class for CSP1 (plant volatiles)” value is “did not show high or moderate binding affinity”. In addition, the IC50 on CSP1 was 27.6 µM; at CSP2, 24 µM; at CSP3 it was over 30 µM. Moreover, the Ki at CSP1 was found to be 23.3 µM; on CSP2 it was 20.4 µM. In addition, the “binding affinity class for CSP2 (plant volatiles)” value at CSP2 (criteria for plant volatiles) is “did not show high or moderate binding affinity”. Also, the “binding affinity class for CSP3 (plant volatiles)” value at CSP3 (criteria for plant volatiles) was “did not show high or moderate binding affinity”.
With `OCc1ccccc1` [Benzyl alcohol], the figures for the activity at 30 µM at CSP1 and at CSP3 were 67.5 ± 2.24% and 84.1 ± 2.96%, respectively. The IC50 on CSP2 was over 30 µM.
Consider `CCOC(=O)c1ccccc1` [Ethyl benzoates], for which the IC50 on CSP1, at CSP2 and on CSP3 was over 30 µM in each case.
In the case of `CCCCCCCCCCCC(C)=O` [2-Tridecanone], on CSP1, the activity at 30 µM was 24.8 ± 1.61%. At CSP2, the IC50 worked out at 24.3 µM and the Ki came out at 20.9 µM. Also, on CSP3, the activity at 30 µM amounted to 72.8 ± 2.06%.
For the compound `CCCCCCCCC=O` [1-Nonaldehyde], the activity at 30 µM on CSP1 was found to be 74.1%; at CSP3, 75 ± 2.3%. At CSP2, the IC50 was over 30 µM.
For `CC1=CC[C@H](C(C)C)C=C1` [α-Phellandrene], in that order: 73 ± 2.46%, 95.3 ± 1.58% and over 30 µM.
Take `CC=CC=CCO` [2,4 hexadienol]: at CSP1, the activity at 30 µM was 85.8%. At CSP2, the IC50 is 18.4 µM and the Ki came to 15.8 µM. Besides, the activity at 30 µM at CSP3 was 53.5 ± 1.87%.
Take `CCCCCCO` [Hexyl alcohol]: the activity at 30 µM on CSP1 turned out to be 64 ± 4.34%; at CSP3 it was 67.7 ± 3.05%. Besides, at CSP2, the IC50 was over 30 µM.
Turning to `CCCCCC(C)O` (stereo not shown) [2-Heptanol], the activity at 30 µM on CSP1 was 48.9%; on CSP3 it was 91.8 ± 1.7%. Also, the IC50 on CSP2 amounted to 10.8 µM. Also, the figures for the Ki on CSP2 and on CSP2 (listed as 2-heptanol) were 9.25 µM and at most 10 µM, respectively.
Regarding `C[C@@H]1CC[C@H]2C(C)(C)[C@H]3C[C@@]12CC[C@@]3(C)O` [(+)-Cedrol], the activity at 30 µM was determined as 47.2 ± 1.16% at CSP1 and 45.2 ± 1.9% at CSP3. For the same compound, the IC50 at CSP2 stood at 10.7 µM. Also, the inhibitory constant (Ki) at CSP2 is 9.22 µM; on CSP2 (listed as (+)-cedrol) it was at most 10 µM.
